Data on 14 molecules can be found in article PMC6559718 (Journal of biomolecular screening, 2016).

Series [1] addresses T1, human ANT2 (Homo sapiens, UniProt P05141).
T1 sequence (P05141 1-298): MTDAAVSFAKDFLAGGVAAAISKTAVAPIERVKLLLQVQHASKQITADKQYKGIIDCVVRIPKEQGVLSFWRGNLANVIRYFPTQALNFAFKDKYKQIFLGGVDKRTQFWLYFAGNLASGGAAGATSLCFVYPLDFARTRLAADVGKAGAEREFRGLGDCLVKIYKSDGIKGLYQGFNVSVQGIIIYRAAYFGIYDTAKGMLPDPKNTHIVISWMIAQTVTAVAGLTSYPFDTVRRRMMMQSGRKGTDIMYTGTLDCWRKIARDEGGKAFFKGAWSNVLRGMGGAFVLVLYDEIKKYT
Kind of series: ADP/ATP exchange with isolated yeast mitochondria expressing hANT2. It counts as biochemical. Conditions: 10 μM, isolated yeast mitochondria, hANT2 (Fig. 2B left).

Series [2] concerns four hANT yeast strains.
The test system of series [3] is four hANT yeast strains. Kind of series: Yeast growth assay in YPEG medium, the four hANT yeast strains. The following applies: hANT1, -2, -3 or -4 yeast strains, BKA final 50 μM. It counts as cell-based, Saccharomyces cerevisiae.
Series [4] relates to MiaPaCa-2 cells. The series is described as follows: Oxygen consumption rate in MiaPaCa-2 cells. It counts as cell-based, human. Conditions: after ADP addition, leelamine 50 pM as printed. The gist of the method: (§1)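 Cells were kept in RPMI1640 with 10% FBS, plated at 20,000/well, and incubated overnight at 37 °C in 5% CO2. Before the assay, medium was replaced with MAS buffer (mannitol/sucrose/KH2PO4/MgCl2/HEPES/EGTA, 0.2% fatty-acid-free BSA, pH 7.4) plus 10 mM pyruvate and […]. Sequential injections were atpenin A5, 3.5 mM ADP, plasma membrane permeabilizer, then test compound or cATR control. OCR was read on an extracellular flux analyzer.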

The target in series [5] is T2, human ANT3 (Homo sapiens, UniProt P12236).
T2 sequence (P12236 1-298): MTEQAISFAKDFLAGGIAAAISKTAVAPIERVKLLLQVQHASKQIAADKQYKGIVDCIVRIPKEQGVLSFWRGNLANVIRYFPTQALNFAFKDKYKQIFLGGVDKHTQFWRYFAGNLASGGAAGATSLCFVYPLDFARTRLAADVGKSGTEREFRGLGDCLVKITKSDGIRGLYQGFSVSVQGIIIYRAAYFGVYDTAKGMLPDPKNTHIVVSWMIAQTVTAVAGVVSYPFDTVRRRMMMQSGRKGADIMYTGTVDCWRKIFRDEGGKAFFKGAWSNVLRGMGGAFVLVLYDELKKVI
The series is described as follows: ADP/ATP exchange with Lactococcus lactis expressing hANT3. It counts as biochemical. Conditions: for IC50: read-out: L. lactis hANT3 IC50, [3H]ADP uptake, ADP/ATP exchange, mean ± SEM.

For series [6], the system named is human ANT isoforms. Kind of series: ADP/ATP exchange in L. lactis, human ANT isoforms. It counts as biochemical. The following applies: single-concentration test of compounds selected from the yeast growth assay.
Series [7] concerns the target T3, human ANT1 (Homo sapiens, UniProt P12235).
T3 sequence (P12235 1-298): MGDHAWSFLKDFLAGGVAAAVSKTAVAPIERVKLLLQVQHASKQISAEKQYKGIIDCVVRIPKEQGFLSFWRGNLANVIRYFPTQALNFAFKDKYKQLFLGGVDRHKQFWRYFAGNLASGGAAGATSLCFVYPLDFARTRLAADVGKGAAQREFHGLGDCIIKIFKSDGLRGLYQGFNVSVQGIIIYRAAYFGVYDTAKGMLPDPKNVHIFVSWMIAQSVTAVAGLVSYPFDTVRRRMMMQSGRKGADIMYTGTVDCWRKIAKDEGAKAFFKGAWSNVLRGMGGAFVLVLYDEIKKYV
The series is described as follows: ADP/ATP exchange with Lactococcus lactis expressing hANT1. The format is biochemical. Conditions: for IC50: read-out: L. lactis hANT1 IC50, [3H]ADP uptake, ADP/ATP exchange, mean ± SEM.

Series [8] addresses T1, human ANT2. Kind of series: ADP/ATP exchange with Lactococcus lactis expressing hANT2. It counts as biochemical. Conditions: for IC50: read-out: L. lactis hANT2 IC50, [3H]ADP uptake, ADP/ATP exchange, mean ± SEM.
For series [9], the system named is HCT116 cells. Kind of series: Oxygen consumption rate in HCT116 cells. The format is cell-based, human. Conditions: after ADP addition, leelamine 50 pM as printed. The gist of the method: as §1
The subject of series [10] is yeast strain expressing hANT2. Kind of series: microbe, parasite or virus in culture. It counts as cell-based. The following applies: Saccharomyces cerevisiae, read-out: Activity hANT2 IC50.
Series [11] has as its system yeast strain expressing hANT1. The series is described as follows: microbe, parasite or virus in culture. It counts as cell-based. Conditions: Saccharomyces cerevisiae, read-out: Activity hANT1 IC50.
In series [12] the test system is yeast strain expressing hANT4. The series is described as follows: microbe, parasite or virus in culture. It counts as cell-based. Conditions: Saccharomyces cerevisiae, read-out: Activity hANT4 IC50.
Series [13] concerns yeast strain expressing hANT3. The series is described as follows: microbe, parasite or virus in culture. It counts as cell-based. The following applies: Saccharomyces cerevisiae, read-out: Activity hANT3 IC50.
Series [14] deals with human ANT isoforms. Kind of series: ADP/ATP exchange in isolated yeast mitochondria, human ANT isoforms. It counts as biochemical.
Series [15] in a line: in vitro. The following applies: Saccharomyces cerevisiae.
Series [16] is described as follows: in vitro. The following applies: Saccharomyces cerevisiae. The source holds these as a separate data set.
A short description of series [17]: in vitro. The following applies: Saccharomyces cerevisiae. This is another data set of the same source.
Series [18] in a line: in vitro. The following applies: Saccharomyces cerevisiae. The source holds these as a separate data set.

`C=C1[C@@H]2CC[C@H]3[C@]4(C)C[C@H](O[C@@H]5O[C@H](CO)[C@@H](OS(=O)(=O)O)[C@H](OS(=O)(=O)O)[C@H]5OC(=O)CC(C)C)C[C@@H](C(=O)O)[C@H]4CC[C@]3(C2)[C@H]1O` [ATR, atractyloside]: the “ADP/ATP exchange activity / ADP uptake” value in series [1] is “completely inhibited”.

Consider `CCCCc1oc2ccccc2c1C(=O)c1cc(I)c(OCCN(CC)CC)c(I)c1` [Amiodarone], for which, in series [2], the “cytotoxic effect in glucose-containing medium” value is reported as “exhibited cytotoxic effect in certain strains”. For the same molecule, the “activity in LOPAC pilot screen” value in [3] is listed as “identified as a hit”.

Turning to `CO[C@H](C/C=C\C=C\CC/C=C/C[C@H](C)/C=C/C(=C\C(=O)O)CC(=O)O)/C(C)=C\C=C(/C)C(=O)O` [BKA, bongkrekic acid], in series [1], the “ADP/ATP exchange activity / ADP uptake” value is given as “completely inhibited”. The “activity in LOPAC pilot screen” value in series [3] is given as “weakly active”.

Take `O=C(O)c1ccc2cc(-c3ccc(O)c(C45CC6CC(CC(C6)C4)C5)c3)ccc2c1` [CD437]: in series [2], the “cytotoxic effect in glucose-containing medium” value is “exhibited cytotoxic effect in certain strains”. For the same molecule, the “oxygen consumption rate (OCR)” value in series [4] is given as “Neither CD437 nor closantel produced an appreciable level of reduction of OCR”; in series [9], “inhibited OCR”. For the same molecule, the IC50 (as a rule, the concentration that inhibits the measured activity by half) in series [5] was 94 ± 19 µM; in series [7] it was 54 ± 9 µM; in [8], 36 ± 6.3 µM. Moreover, in series [6], the “inhibition of [3H]ADP uptake by L. lactis” value (“inhibition of [3H]ADP uptake” below) was “inhibited”. In series [8] (L. lactis assay), the “selectivity for hANT2 over hANT3” value is listed as ~ 3 fold.

As for `N#CC(C#N)=NNc1ccc(OC(F)(F)F)cc1` [FCCP, carbonyl cyanide-4-(trifluoromethoxy) phenylhydrazone], the “[3H]ADP uptake in L. lactis” value in [8] (10 μM, L. lactis expressing hANT2 (Fig. 2B right)) is “inactive”.

As for `O=C(Nc1cc(C(F)(F)F)cc(C(F)(F)F)c1)c1cc(Cl)ccc1O` [IMD 0354], the IC50 stood at 0.45 ± 0.1 µM in series [10], 0.58 ± 0.1 µM in series [11], 0.85 ± 0.07 µM in series [12] and 0.52 ± 0.08 µM in series [13].

Turning to `CC(C)c1ccc2c(c1)CC[C@H]1[C@](C)(CN)CCC[C@]21C` [Leelamine], the “oxygen consumption rate (OCR)” value in [4] is “decreased OCR”; in series [9] it was “decreased the OCR to a similar extent as cATR”. Also, in series [5] (Fig. 3C), the “effect on translocase activity in L. lactis expressing hANT3” value is recorded as “inhibited the activity”. Also, the figures for the IC50 in series [5], in series [7] and in [8] were 47 ± 11 µM, over 100 µM and over 100 µM, respectively. Moreover, the “inhibition of [3H]ADP uptake” value in [6] was “inhibited”. In series [7] (Fig. 3C), the “effect on translocase activity in L. lactis expressing hANT1” value is given as “increased translocase activity”. Moreover, the “effect on hANT activity in mitochondrial assays” value in series [14] (100 μM, all isoforms) is “inhibited hANT activity”. The “effect on translocase activity in mitochondria” value in series [14] (10 and 30 μM, hANT4, hANT3 and particularly hANT2 strains) is on record as “increased translocase activity”. Also, the “effect on translocase activity in L. lactis expressing hANT2” value in series [8] (Fig. 3C) is “increased translocase activity”.

For the molecule `CN(C)c1ccc(O)c2c1C[C@H]1C[C@H]3[C@H](N(C)C)C(O)=C(C(N)=O)C(=O)[C@@]3(O)C(O)=C1C2=O` [Minocycline], the IC50 in series [10], in [11], in series [15], in [16], in series [17] and in [12] was over 100 µM in each case. Moreover, the IC50 in [18] and in [13] was over 100 µM throughout. The “inhibition of [3H]ADP uptake” value in series [6] is “completely inactive”. In series [14] (30 μM, in at least one yeast strain (Suppl. Table S1)), the “inhibition of exchange activity in the mitochondrial assay” value was “strong inhibition”.

For the molecule `C[C@@H]1C[C@H]2CC[C@H](O2)[C@H](C)C(=O)O[C@@H](C)C[C@@H]2CC[C@@H](O2)[C@@H](C)C(=O)O[C@H](C)C[C@H]2CC[C@H](O2)[C@H](C)C(=O)O[C@@H](C)C[C@@H]2CC[C@@H](O2)[C@@H](C)C(=O)O1` [Nonactin], the IC50 in [10] is 3.3 ± 1.1 µM; in [11], 4.4 ± 1.3 µM; in series [15], over 100 µM; in [16], over 100 µM; in [17], over 100 µM; in series [12], 3.3 ± 0.4 µM. For the same molecule, the IC50 was over 100 µM in [18] and 4.7 ± 1.5 µM in series [13].

With `CC(C)(C)c1cc(C=C(C#N)C#N)cc(C(C)(C)C)c1O` [Tyrphostin A9], the IC50 in series [10] was 35 ± 15 µM; in [11], 42 ± 20 µM; in [15] it was over 100 µM; in series [16], over 100 µM; in series [17], over 100 µM; in series [12], 13 ± 4 µM. For the same molecule, the IC50 was over 100 µM in series [18] and 24 ± 10 µM in series [13].

Regarding `C=C1[C@@H]2CC[C@H]3[C@]4(C)C[C@H](O[C@@H]5O[C@H](CO)[C@@H](OS(=O)(=O)O)[C@H](OS(=O)(=O)O)[C@H]5OC(=O)CC(C)C)CC(C(=O)O)(C(=O)O)[C@H]4CC[C@]3(C2)[C@H]1O` [cATR, carboxyatractyloside], the “oxygen consumption rate (OCR)” value in series [4] and in [9] was “decreased OCR” in each case. Moreover, the results for the IC50 in series [5], in series [7] and in [8] were 0.0023 ± 0.0007 µM, 0.0024 ± 0.0005 µM and 0.0017 ± 0.0004 µM, respectively. Besides, in series [1], the “ADP/ATP exchange activity / ADP uptake” value was “completely inhibited”.

On to `COc1ccc2c(c[n+](C)c3c4cc5c(cc4ccc23)OCO5)c1OC` [chelerythrine], for which, in series [1], the “ADP/ATP exchange activity / ADP uptake” value is recorded as “reduced ADP uptake”.

Take `O=C(O)c1nn(Cc2ccc(Cl)cc2Cl)c2ccccc12` [lonidamine]: the “ADP/ATP exchange activity / ADP uptake” value in [1] was “reduced ADP uptake”.

In the case of antimycin, the “ADP/ATP exchange activity / ADP uptake” value in series [1] is “reduced ADP uptake”.
